In ChEMBL document CHEMBL2311516, “Structure-activity relationship studies of argiotoxins: selective and potent inhibitors of ionotropic glutamate receptors” (J Med Chem, 2013):

Legend:
Rattus norvegicus [1] = organism: Rattus norvegicus; experiment: Selectivity ratio of IC50 for rat GluA1 receptor flip form to IC50 for rat GluN1/2A receptor
Method in brief: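 Ratio IC50(GluA1)/IC50(GluN1/2A), each IC50 from composite dose−response data of 5 to 10 oocytes in two-electrode voltage clamp. GluA1_i driven by 300 μM glutamate; GluN1/2A driven by 100 μM glutamate plus 100 μM glycine; antagonist coapplied.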

[2] = target: Glutamate NMDA receptor; Grin1/Grin2a (Rattus norvegicus, UniProt P35439+Q00959); experiment: Inhibition of rat GluN1/2A receptor expressed in Xenopus laevis oocyte assessed as glutamate and glycine-induced current at holding potentials from -80 to -40 mV by two electrode voltage clamp analysis
Sequence of Glutamate NMDA receptor; Grin1/Grin2a (Q00959 whole entry, other chains not shown): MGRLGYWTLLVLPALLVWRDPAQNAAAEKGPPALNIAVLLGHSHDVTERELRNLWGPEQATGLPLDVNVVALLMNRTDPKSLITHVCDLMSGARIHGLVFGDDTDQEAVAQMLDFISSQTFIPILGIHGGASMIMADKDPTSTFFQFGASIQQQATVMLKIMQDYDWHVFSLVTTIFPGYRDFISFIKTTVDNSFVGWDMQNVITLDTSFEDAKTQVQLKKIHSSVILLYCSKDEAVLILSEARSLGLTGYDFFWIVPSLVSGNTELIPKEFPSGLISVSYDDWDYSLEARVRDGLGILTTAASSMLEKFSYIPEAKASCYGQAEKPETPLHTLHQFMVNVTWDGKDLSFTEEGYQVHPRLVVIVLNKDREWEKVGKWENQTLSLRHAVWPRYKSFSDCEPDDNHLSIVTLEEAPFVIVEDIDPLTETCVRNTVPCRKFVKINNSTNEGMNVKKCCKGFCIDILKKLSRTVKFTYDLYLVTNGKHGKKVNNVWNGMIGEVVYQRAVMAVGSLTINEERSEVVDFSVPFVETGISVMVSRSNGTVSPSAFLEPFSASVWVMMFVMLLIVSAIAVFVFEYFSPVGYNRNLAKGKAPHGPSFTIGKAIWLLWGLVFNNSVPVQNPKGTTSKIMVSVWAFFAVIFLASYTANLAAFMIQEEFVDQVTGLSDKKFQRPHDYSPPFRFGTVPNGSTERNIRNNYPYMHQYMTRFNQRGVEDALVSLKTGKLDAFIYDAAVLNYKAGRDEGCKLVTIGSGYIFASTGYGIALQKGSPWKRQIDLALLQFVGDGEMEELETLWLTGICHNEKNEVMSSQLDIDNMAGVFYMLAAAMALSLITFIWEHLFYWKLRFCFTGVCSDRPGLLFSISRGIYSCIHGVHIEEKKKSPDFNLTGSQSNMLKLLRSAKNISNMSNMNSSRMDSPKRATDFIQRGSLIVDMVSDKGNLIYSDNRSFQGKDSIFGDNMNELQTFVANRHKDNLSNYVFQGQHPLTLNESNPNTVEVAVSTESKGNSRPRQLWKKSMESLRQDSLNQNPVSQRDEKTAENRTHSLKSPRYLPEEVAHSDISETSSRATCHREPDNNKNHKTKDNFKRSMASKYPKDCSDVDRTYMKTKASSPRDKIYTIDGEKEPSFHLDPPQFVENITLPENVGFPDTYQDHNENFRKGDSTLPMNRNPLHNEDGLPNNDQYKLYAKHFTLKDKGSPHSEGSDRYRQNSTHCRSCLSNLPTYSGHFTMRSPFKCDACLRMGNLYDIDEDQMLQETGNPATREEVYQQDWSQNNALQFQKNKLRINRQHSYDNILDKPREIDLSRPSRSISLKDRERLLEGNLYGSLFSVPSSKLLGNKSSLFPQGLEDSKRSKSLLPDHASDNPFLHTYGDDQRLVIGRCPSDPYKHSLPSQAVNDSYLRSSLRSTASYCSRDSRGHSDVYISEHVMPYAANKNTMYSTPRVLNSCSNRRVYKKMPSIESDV
Method in brief: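 Oocytes injected with 25 nL GluN1/N2A cRNA (1:1, 0.05 ng/nL), held at 17 °C in Barth's medium with gentamicin, recorded 3−6 days later by two-electrode voltage clamp in frog Ringer's. Current evoked by 100 μM L-glutamate plus 100 μM glycine, antagonist coapplied at rising levels; holding potentials −40, −60, −80 mV. IC50 from logistic fit, triplicate curves.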

Rattus norvegicus [3] = organism: Rattus norvegicus; experiment: Selectivity ratio of IC50 for rat GluN1/2A receptor to IC50 for rat GluA1 receptor flip form
Method in brief: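 Ratio IC50(GluN1/2A)/IC50(GluA1), each IC50 from composite dose−response data of 5 to 10 oocytes in two-electrode voltage clamp. GluA1_i driven by 300 μM glutamate; GluN1/2A driven by 100 μM glutamate plus 100 μM glycine; antagonist coapplied.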

Glutamate receptor 1 = Glutamate receptor 1 (Rattus norvegicus, UniProt P19490); experiment: Inhibition of rat GluA1 receptor flip form expressed in Xenopus laevis oocyte assessed as glutamate-induced current at holding potentials from -80 to -40 mV by two electrode voltage clamp analysis
Sequence of Glutamate receptor 1 (P19490 whole entry, the tested form may be a part): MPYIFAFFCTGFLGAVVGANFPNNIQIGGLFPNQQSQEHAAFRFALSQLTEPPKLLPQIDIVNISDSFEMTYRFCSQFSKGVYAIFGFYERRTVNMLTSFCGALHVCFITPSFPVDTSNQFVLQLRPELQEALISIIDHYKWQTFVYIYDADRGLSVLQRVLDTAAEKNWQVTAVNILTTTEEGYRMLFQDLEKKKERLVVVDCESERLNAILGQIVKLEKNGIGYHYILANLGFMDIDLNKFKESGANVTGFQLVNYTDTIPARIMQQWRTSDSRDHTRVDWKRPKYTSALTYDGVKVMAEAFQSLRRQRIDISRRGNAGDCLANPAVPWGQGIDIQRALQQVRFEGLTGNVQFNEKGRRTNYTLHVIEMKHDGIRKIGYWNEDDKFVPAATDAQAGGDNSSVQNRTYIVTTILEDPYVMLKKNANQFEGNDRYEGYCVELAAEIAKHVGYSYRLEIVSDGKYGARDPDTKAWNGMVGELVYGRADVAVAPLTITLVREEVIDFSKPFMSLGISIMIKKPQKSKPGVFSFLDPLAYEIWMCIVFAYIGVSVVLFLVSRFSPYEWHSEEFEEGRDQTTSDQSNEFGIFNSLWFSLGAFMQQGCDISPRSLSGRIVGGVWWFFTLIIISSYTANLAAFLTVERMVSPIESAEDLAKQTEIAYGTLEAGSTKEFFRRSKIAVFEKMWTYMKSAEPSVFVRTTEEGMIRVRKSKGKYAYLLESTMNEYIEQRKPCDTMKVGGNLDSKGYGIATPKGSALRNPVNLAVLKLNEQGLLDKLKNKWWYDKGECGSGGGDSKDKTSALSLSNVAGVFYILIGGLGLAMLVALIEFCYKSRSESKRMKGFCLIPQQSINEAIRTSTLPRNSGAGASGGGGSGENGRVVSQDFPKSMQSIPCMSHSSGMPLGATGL
Method in brief: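 Oocytes injected with 25 nL GluA1_i cRNA (1 ng/nL), kept at 17 °C in Barth's medium with gentamicin, recorded 3−6 days later under two-electrode voltage clamp in frog Ringer's superfusion. Current evoked by 300 μM L-glutamate, then increasing antagonist coapplied with agonist; holding potentials −40, −60, −80 mV. Per-oocyte logistic fit for IC50, triplicate curves.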

SMILES	Ratio IC50 (Rattus norvegicus [1])	IC50 [2] [µM]	Ratio IC50 (Rattus norvegicus [3])	IC50 (Glutamate receptor 1) [µM]
N=C(N)NCCC[C@H](N)C(=O)NCCCCNCCCCCCCCNC(=O)[C@H](CC(N)=O)NC(=O)Cc1ccc(O)cc1O	10	–	–	–
N=C(N)NCCC[C@H](N)C(=O)NCCCCCCCNCCCCCNC(=O)[C@H](CC(N)=O)NC(=O)Cc1ccc(O)cc1O	0.09	0.842	11	0.078
N=C(N)NCC[C@@H](N)C(=O)NCCCCCNCCCCCCCNC(=O)[C@@H](NC(=O)Cc1ccc(O)cc1O)c1c[nH]c2ccccc12	3.4	–	–	–
N=C(N)NCCC[C@H](N)C(=O)NCCCCCNCCCCCCCNC(=O)[C@H](CC(N)=O)NC(=O)Cc1ccc(O)cc1O	7	–	–	–
N=C(N)NCCC[C@H](N)C(=O)NCCCNCCCNCCCCCNC(=O)[C@H](CC(N)=O)NC(=O)Cc1ccc(O)cc1O	8	0.01	–	–
NC(=O)C[C@H](NC(=O)Cc1ccc(O)cc1O)C(=O)NCCCCCCCNCCCCCNC(=O)[C@@H](N)CCCN=C(N)N	–	0.017	–	0.118
N=C(N)NCC[C@@H](N)C(=O)NCCCCCNCCCCCCCNC(=O)[C@H](CC(=O)O)NC(=O)Cc1ccc(O)cc1O	0.07	2.23	13	0.167
N=C(N)NCCC[C@H](N)C(=O)NCCCCCCNCCCCCCNC(=O)[C@H](CC(N)=O)NC(=O)Cc1ccc(O)cc1O	2	0.021	–	0.046
N=C(N)NCCC[C@H](N)C(=O)NCCCCCCCCNCCCCNC(=O)[C@H](CC(N)=O)NC(=O)Cc1ccc(O)cc1O	0.08	0.231	12	0.019
N=C(N)NCCC[C@H](N)C(=O)NCCCNCCCCCCCCCNC(=O)[C@H](CC(N)=O)NC(=O)Cc1ccc(O)cc1O	32	–	–	–
NC(=O)C[C@H](NC(=O)Cc1ccc(O)cc1O)C(=O)NCCCCCCCCNCCCCNC(=O)[C@@H](N)CCCN=C(N)N	–	0.008	–	0.083
N=C(N)NCCC[C@H](N)C(=O)NCCCCCCCCCNCCCNC(=O)[C@H](CC(N)=O)NC(=O)Cc1ccc(O)cc1O	< 0.06	> 3	< 0.06	0.171
NC(=O)C[C@H](NC(=O)Cc1ccc(O)cc1O)C(=O)NCCCCCCCCCNCCCNC(=O)[C@@H](N)CCCN=C(N)N	–	0.014	–	0.454
